Experimental findings from ChEMBL document CHEMBL6134787, “Fexinidazole optimization: enhancing anti-leishmanial profile, metabolic stability and hERG safety” (RSC Med Chem, 2024) are described below.

The IC50 is the concentration that inhibits the measured activity by half. For orientation: IC25 means the concentration at which the effect reaches the 25% level. High values mean a need for much substance, low ones an effect from little substance.

Calls of active or inactive are those of the source. The calls are words filed in the database; no cut-off is given here.

Chain of Voltage-gated inwardly rectifying potassium channel KCNH2 (Q12809 whole entry): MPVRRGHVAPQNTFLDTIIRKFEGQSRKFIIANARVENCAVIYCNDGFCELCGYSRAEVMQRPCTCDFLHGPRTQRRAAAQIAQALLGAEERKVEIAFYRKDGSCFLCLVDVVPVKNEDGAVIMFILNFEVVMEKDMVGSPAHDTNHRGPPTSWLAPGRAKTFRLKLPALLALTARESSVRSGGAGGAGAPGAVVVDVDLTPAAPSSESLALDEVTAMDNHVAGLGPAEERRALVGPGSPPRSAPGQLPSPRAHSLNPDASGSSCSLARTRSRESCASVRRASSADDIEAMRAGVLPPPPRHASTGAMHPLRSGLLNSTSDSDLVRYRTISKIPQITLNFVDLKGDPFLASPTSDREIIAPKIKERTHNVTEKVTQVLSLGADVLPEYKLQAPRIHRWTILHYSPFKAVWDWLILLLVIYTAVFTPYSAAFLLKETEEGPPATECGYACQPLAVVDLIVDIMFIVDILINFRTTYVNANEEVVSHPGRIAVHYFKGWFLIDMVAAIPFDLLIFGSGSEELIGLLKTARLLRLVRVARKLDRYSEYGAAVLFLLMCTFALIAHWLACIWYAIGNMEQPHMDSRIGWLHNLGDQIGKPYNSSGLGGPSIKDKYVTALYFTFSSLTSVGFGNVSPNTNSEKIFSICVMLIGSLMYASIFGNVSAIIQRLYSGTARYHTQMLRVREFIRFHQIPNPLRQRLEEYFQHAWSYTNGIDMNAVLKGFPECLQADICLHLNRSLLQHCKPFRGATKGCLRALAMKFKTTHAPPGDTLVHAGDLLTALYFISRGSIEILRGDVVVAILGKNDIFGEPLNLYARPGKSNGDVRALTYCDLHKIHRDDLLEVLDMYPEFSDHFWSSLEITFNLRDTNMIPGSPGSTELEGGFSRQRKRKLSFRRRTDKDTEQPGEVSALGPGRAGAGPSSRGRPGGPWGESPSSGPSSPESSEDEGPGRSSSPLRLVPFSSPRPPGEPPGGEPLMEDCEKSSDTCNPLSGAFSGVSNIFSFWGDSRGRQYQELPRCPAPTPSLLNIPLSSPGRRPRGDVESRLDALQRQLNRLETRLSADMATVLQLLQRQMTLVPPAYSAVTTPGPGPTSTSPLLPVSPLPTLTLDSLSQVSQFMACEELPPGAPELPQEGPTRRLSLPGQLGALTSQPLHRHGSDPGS

The test system of one series is Leishmania braziliensis. The experiment in a line: Antileishmanial activity against wild type Leishmania braziliensis UA847 promastigotes […] assessed as inhibition of parasite growth incubated for 72 hrs by automatic microtiter plate reader analysis. It is filed as functional, organism-based.
Settings: not given
Summed up:
(§1)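 Promastigotes were grown in Schneider's medium (4 mM glutamine, gentamicin, 10% heat-inactivated FBS, pH 6.9, 27 °C). Cells were seeded at 1.5 × 10^5/well and exposed to a concentration series for 72 h at 27 °C.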
Consider `CSc1ccc(OCC2Cn3cc([N+](=O)[O-])nc3O2)cc1` (racemic), for which the IC50 was determined as 1500 nM.

The subject of the next series is Leishmania donovani. The experiment in a line: Antileishmanial activity against wild type Leishmania donovani HU3 promastigotes […] assessed as inhibition of parasite growth incubated for 72 hrs by automatic microtiter plate reader analysis. It is filed as functional, organism-based.
Settings: not given
For the compound `CSc1ccc(OCC2Cn3cc([N+](=O)[O-])nc3O2)cc1` (racemic), the half-maximal inhibitory concentration (IC50) is 1000 nM.

For another series, the target named is hERG (KCNH2) (Homo sapiens, UniProt Q12809). In words: Inhibition of human ERG stably overexpressed in HEK293 cells assessed as remaining activity at 6 uM incubated for 30 mins by FLIPR assay. It is filed as toxicity, cell-based. To be noted: HEK293 cells stably overexpressing hERG, read-out: Activity. In short, it runs like this: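 HEK-293 cells stably expressing hERG, seeded at 60 000/well and grown 24 h. Compounds were added in DMSO (final 0.5%) and incubated 30 min in the dark. After 20 s baseline, Tl+ stimulus (3 mM) was added and fluorescence (ex 485/em 535 nm) recorded for 2.5 min.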
Chain of hERG (KCNH2) (Q12809 whole entry): as above
For orientation: Block of hERG is tested as a sign of cardiac risk.
As to `CSc1ccc(OCC2Cn3cc([N+](=O)[O-])nc3O2)cc1` (racemic), the activity at 0.5 h, 6 µM is 81%.

Another series relates to Leishmania donovani. In words: Antileishmanial activity against miltefosine resistant Leishmania donovani HU3MILR40 amastigotes infected in mouse peritoneal macrophage assessed as inhibition of parasite growth at 1.5 uM incubated for 72 hrs by giemsa staining based analysis.
Settings: not given
It is filed as functional, organism-based. In short, it runs like this:
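Adherent mouse peritoneal macrophages on coverslips infected overnight with late-log HU3MILR40 promastigotes (40 parasites per macrophage), then exposed to compound at a single fixed concentration in DMEM + 10% FBS for 72 h at 37 °C. Giemsa-stained coverslips imaged at 1000×; amastigotes per 100 macrophages counted versus DMSO control; mean ± SD of three independent experiments, Student's t-test.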
On to `CSc1ccc(OCC2Cn3cc([N+](=O)[O-])nc3O2)cc1` (racemic), for which the Activity entry was “Active”.

The subject of the next series is Leishmania amazonensis. The experiment in a line: Antileishmanial activity against wild type Leishmania amazonensis LV78 promastigotes […] assessed as inhibition of parasite growth incubated for 72 hrs by automatic microtiter plate reader analysis. It counts as functional, organism-based.
Settings: not given
Summed up: as §1
As to `CSc1ccc(OCC2Cn3cc([N+](=O)[O-])nc3O2)cc1` (racemic), the IC50 amounted to 1800 nM.

The next series has as its target Voltage-gated inwardly rectifying potassium channel KCNH2 (Homo sapiens, UniProt Q12809). In words: Inhibition of human ERG stably overexpressed in HEK293 cells incubated for 30 mins by FLIPR assay. It is filed as toxicity, cell-based. To be noted: human, hek293, 0.5 h; time 30 min.
Compound `CSc1ccc(OCC2Cn3cc([N+](=O)[O-])nc3O2)cc1` (racemic) had an IC25 of 2900 nM.

For another series, the system named is Leishmania amazonensis. The experiment in a line: Antileishmanial activity against wild type Leishmania amazonensis LV78 amastigotes infected in mouse peritoneal macrophage assessed as inhibition of parasite growth incubated for 72 hrs by giemsa staining based analysis. It counts as functional, organism-based.
Settings: not given
In short, it runs like this:
(§2)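 Mouse peritoneal macrophages (1 × 10^5/well on coverslips, DMEM + 10% heat-inactivated FBS, penicillin/streptomycin) adhered overnight at 37 °C, 5% CO2. They were infected overnight with late-log promastigotes at a 20:1 parasite:macrophage ratio. Cells were then treated with compound for 72 h at 37 °C and Giemsa-stained. Amastigotes per 100 macrophages were counted to derive IC50; mean ± SD of 3–4 independent experiments.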
As to `CSc1ccc(OCC2Cn3cc([N+](=O)[O-])nc3O2)cc1` (racemic), the IC50 turned out to be 700 nM.

Test system in the next series: not listed separately
The experiment in a line: Selectivity ratio of IC50 for cytotoxicity against mouse peritoneal macrophage assessed as inhibition of cell growth to IC50 for antileishmanial activity against miltefosine resistant Leishmania donovani HU3MILR40 amastigotes infected in mouse peritoneal macrophage assessed as inhibition of parasite growth. It counts as toxicity, cell-based. To be noted: peritoneal macrophages, read-out: Ratio IC50.
On to `CSc1ccc(OCC2Cn3cc([N+](=O)[O-])nc3O2)cc1` (racemic), for which the selectivity ratio is above 250.

Test system in the next series: not listed separately
In words: Hepatotoxicity against mouse TAMH cells assessed as cell viability at 7.8 to 125 uM incubated for 24 to 48 hrs by MTT assay. Conditions: dose lower 7.8 µM, time lower 24 hrs, dose upper 125 µM, time upper 48 hrs, read-out: Activity. It counts as toxicity, cell-based. Summed up:
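TAMH mouse liver cells in FCS-free DMEM/F12 with 5% PANEXIN NTA, 10 mM nicotinamide and gentamicin. Seeded at 20 000/well and attached 24 h at 37 °C, 5% CO2. DMSO-diluted compounds were applied for 24 or 48 h. MTT was added for 4 h, formazan dissolved in DMSO and A570 read. Viability was background-corrected and expressed relative to DMSO controls; mean ± SD, ≥3 experiments.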
As for `CSc1ccc(OCC2Cn3cc([N+](=O)[O-])nc3O2)cc1` (racemic), the viability at up to 125 µM was above 50%.

Another series deals with Leishmania donovani. The experiment in a line: Antileishmanial activity against miltefosine resistant Leishmania donovani HU3MILR40 amastigotes infected in mouse peritoneal macrophage assessed as inhibition of parasite growth incubated for 72 hrs by giemsa staining based analysis. It is filed as functional, organism-based.
Settings: not given
Summed up:
(§3)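 Mouse peritoneal macrophages in DMEM + 10% heat-inactivated FBS, penicillin/streptomycin; 1 × 10^5 cells per well on coverslips, adhered overnight at 37 °C, 5% CO2, non-adherent cells washed off. Infected overnight with late-log promastigotes at parasite:macrophage 40:1. Compound exposure 72 h at 37 °C; Giemsa stain, amastigotes per 100 macrophages counted, IC50 derived; means ± SD of 3–4 independent experiments.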
For `CSc1ccc(OCC2Cn3cc([N+](=O)[O-])nc3O2)cc1` (racemic), the IC50 stood at 400 nM.

For the next series, the system named is Leishmania donovani. In words: Antileishmanial activity against miltefosine resistant Leishmania donovani HU3MILR40 promastigotes […] assessed as inhibition of parasite growth incubated for 72 hrs by automatic microtiter plate reader analysis. It is filed as functional, organism-based.
Settings: not given
Summed up: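 Promastigote (free parasite) assay: Schneider's Drosophila medium with 4 mM glutamine, 25 μg mL−1 gentamicin, 10% heat-inactivated FBS, pH 6.9, 27 °C. 1.5 × 10^5 promastigotes per well exposed to a concentration series for 72 h at 27 °C.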
For the compound `CSc1ccc(OCC2Cn3cc([N+](=O)[O-])nc3O2)cc1` (racemic), the half-inhibitory concentration (IC50) amounted to 400 nM.

Test system in another series: not listed separately
In words: Cytotoxicity against mouse L929 cells assessed as inhibition of cell growth incubated for 72 hrs by MTS assay.
Settings: not given
It is filed as toxicity, cell-based. In short, it runs like this: (§4)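 Cells in DMEM + 10% heat-inactivated FBS with penicillin/streptomycin at 37 °C, 5% CO2. They were seeded at 1 × 10^4/well and incubated with a concentration series for 72 h at 37 °C. Viability was read by MTS/PMS assay at 490 nm and IC50 derived.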
With `CSc1ccc(OCC2Cn3cc([N+](=O)[O-])nc3O2)cc1` (racemic), the half-maximal inhibitory concentration (IC50) at 72 h was above 100000 nM.

Test system in the next series: not listed separately
The experiment in a line: Metabolic stability in rat liver S9 fraction assessed as compound remaining at 20 uM measured after 32 mins in presence of NADP and GSH by HPLC analysis. It counts as ADME, subcellular. To be noted: read-out: Stability. In short, it runs like this:
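Rat liver S9 (final 4 mg/mL) in 50 mM phosphate pH 7.4 with NADPH-regenerating system (0.3 mM NADP+, 5.3 mM glucose-6-phosphate, G6PDH), 10 mM MgCl2 and 5 mM EDTA. Pre-warmed 10 min at 37 °C, then 20 μM compound and 5.5 μM GSH added. Samples taken at 0, 16 and 32 min were quenched in ice-cold acetonitrile. HPLC (254/280 nm) peak area was expressed relative to 0 min.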
Turning to `CSc1ccc(OCC2Cn3cc([N+](=O)[O-])nc3O2)cc1` (racemic), the remaining at 32 min, 20 µM turned out to be 90.4%.

Test system in a further series: not listed separately
In words: Cytotoxicity against mouse peritoneal macrophage assessed as inhibition of cell growth incubated for 72 hrs by giemsa staining based analysis. It counts as toxicity. To be noted: peritoneal macrophages.
`CSc1ccc(OCC2Cn3cc([N+](=O)[O-])nc3O2)cc1` (racemic): the IC50 at 72 h is above 100000 nM.

The subject of a further series is RAW264.7. The experiment in a line: Cytotoxicity against mouse RAW264.7 cells assessed as inhibition of cell growth incubated for 72 hrs by MTS assay. It is filed as functional, cell-based. Conditions: RAW264.7, 72 h. Summed up:
as §4
(In general: Tetrazolium dyes change colour on reduction, which living cells bring about.)
On to `CSc1ccc(OCC2Cn3cc([N+](=O)[O-])nc3O2)cc1` (racemic), for which the concentration for half-maximal inhibition (IC50) is above 100000 nM.

The test system of a further series is Leishmania braziliensis. The experiment in a line: Antileishmanial activity against wild type Leishmania braziliensis UA847 amastigotes infected in mouse peritoneal macrophage assessed as inhibition of parasite growth incubated for 72 hrs by giemsa staining based analysis. It is filed as functional, organism-based.
Settings: not given
In short, it runs like this: as §2
With `CSc1ccc(OCC2Cn3cc([N+](=O)[O-])nc3O2)cc1` (racemic), the IC50 amounted to 700 nM.

A further series concerns Leishmania major. In words: Antileishmanial activity against wild type Leishmania major FV1 promastigotes […] assessed as inhibition of parasite growth incubated for 72 hrs by automatic microtiter plate reader analysis. It is filed as functional, organism-based.
Settings: not given
In short, it runs like this:
as §1
In the case of `CSc1ccc(OCC2Cn3cc([N+](=O)[O-])nc3O2)cc1` (racemic), the 50% inhibitory concentration (IC50) is 3400 nM.

Test system in the next series: not listed separately
The experiment in a line: Metabolic stability in rat liver microsome assessed as compound remaining at 20 uM measured after 32 mins in presence of NADP and GSH by HPLC analysis. It counts as ADME. Conditions: liver microsomes, read-out: Stability. In short, it runs like this: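 Rat liver microsomes (final 2 mg/mL) in 50 mM phosphate pH 7.4 with 0.3 mM NADP+, 5.3 mM glucose-6-phosphate, G6PDH, 10 mM MgCl2 and 5 mM EDTA. 20 μM compound added at 37 °C. Aliquots at 0, 16 and 32 min were quenched in ice-cold acetonitrile and centrifuged. HPLC peak area at 254/280 nm was expressed relative to 0 min.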
In general terms: Liver microsomes are vesicles of endoplasmic reticulum, rich in cytochrome P450 enzymes.
For `CSc1ccc(OCC2Cn3cc([N+](=O)[O-])nc3O2)cc1` (racemic), the remaining at 32 min, 20 µM was 55.8%.

A further series relates to Leishmania donovani. In words: Antileishmanial activity against wild type Leishmania donovani HU3 amastigotes infected in mouse peritoneal macrophage assessed as inhibition of parasite growth incubated for 72 hrs by giemsa staining based analysis. It is filed as functional, organism-based.
Settings: not given
In short, it runs like this: as §3
As to `CSc1ccc(OCC2Cn3cc([N+](=O)[O-])nc3O2)cc1` (racemic), the IC50 was found to be 300 nM.
